Source: PubChem
T cruzi repl: blocks replication of Trypanosoma cruzi. inhibition, % (no concentration beside the values). 1.4% of 300,000 active. T. cruzi beta-gal in NIH3T3, luminescence, 90 h;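 active = mean inhibition across valid replicates above about 55%, limit read from the data; inconclusive = mean below that limit but half or more replicates reach it; inactive = mean below it, under half of replicates reach it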;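 also: signal also drops with host cell toxicity which is not excluded here; 0% = plate median of DMSO wells and 100% = zero luminescence signal; higher percent means less beta-gal luminescence so fewer parasites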
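Test system: β-gal T. cruzi (Tulahuen C4) inside NIH/3T3 cells / Quantity: 5,000 cells/well / Measured by: luminescence from GalScreen with 0.05% NP40, read after 60 min / Medium: DMEM plus 2% FBS / Measure: parasite load inhibition, % / Reagent: Tulahuen C4 trypomastigotes, 5000/well / Schedule: co-culture of at least 90 h after 3 h attachment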
L major viab: inhibitors of Leishmania major promastigote growth; inhibition, % at 10 µM; 9% of 200,000 active; Leishmania major promastigotes, resazurin fluorescence viability; AID 1063; in the data active = inhibition above about 50%;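 also: promastigotes grown with compound for 44 hours at 28 °C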
Hsp70 activator: transcriptional activators of Hsp70; HeLa Hsp70 promoter luciferase reporter, luminescence; scaled: vehicle 0, proteasome-inhibitor control 100%; AID 1203; 0.04% of 200,000 active; activation, % at 10 µM;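 active = activation above the mean across all tested compounds plus 3 SD, cutoff set per campaign, cut at about 5.5% in these data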;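 also: 100% = MG132 at 30 µM as the positive control and 0% = DMSO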
HSF1 inhib: HSF1 inhibition. NIH3T3-HGL HSE-luciferase, MG132-induced, luminescence 8 h; active compounds read low. activity change, negative = inhibition, % at 7.5 µM (by protocol). 0.77% of 300,000 active. AID 2098;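 active = more than half of replicate wells show activity change below -50%, luminescence cut by over half; inconclusive = some wells, but at most half, below -50%; inactive = no replicate well below -50%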;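 also: luciferase reports HSF-1 transcriptional activity via heat shock element; 0% = median of DMSO wells and -100% = zero luminescence signal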
HSF-1 act: increases HSF-1 driven luciferase reporter signal | activation, % at 9 µM | NIH3T3-HGL HSF-1 luciferase reporter, MG132, 8 h; 100% = twice DMSO control signal | AID 504408 | 1.7% of 300,000 active;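 active = mean replicate activation of at least 50% with a set share of replicates each reaching 50%; inconclusive = only one of those two conditions met; inactive = mean below 50% and too few replicates reaching it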;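 also: 0% = median of the neutral control wells and 100% = twice that signal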
Starred values were filed as active, the others as inactive; ? = inconclusive; . = no result shown. The full list was thinned out, with hits kept by preference.

SMILES	T cruzi repl	L major viab	Hsp70 activator	HSF1 inhib	HSF-1 act
O=C(Nc1nccs1)c1ccc(N2CCOCC2)c([N+](=O)[O-])c1	-5	.	.	17	26
CC(C)(C)NS(=O)(=O)c1ccc(NC(=O)c2cc(-c3ccccc3)nc3ccccc23)cc1	59*	-4	0	9	23
O=C(N/N=C/c1ccc(O)cc1O)c1ccc(NC(=O)C2CCCCC2)cc1	4	.	.	-3	1
COc1cc(C(=O)Nc2cccc(-c3nc4cc(C)cc(C)c4o3)c2)cc(OC)c1OC	.	-1	0	.	.
COc1ccccc1C(=O)Nc1nnc(SCC(=O)Nc2ccc3c(c2)oc2ccccc23)s1	22	96*	0	21	?
NC1=Nc2cccc3cccc1c23	-11	52*	0	-2	-11
Cc1cccc(C(=O)NC2CCN(C(=O)Nc3ccc(F)cc3)CC2)c1	-11	.	.	-54*	-63
CN(C(=O)CC1C(=O)NCCN1Cc1ccc(F)c(F)c1)C1CCCCC1 (stereo not given)	-5	.	.	0	-11
COc1ccc2nnc(-c3ccc(C(F)(F)F)cc3)n2n1	-3	.	.	-89*	-91
CS(=O)(=O)N(Cc1ccc(Cl)cc1)c1ccc(C(=O)N2CCN(c3ccccc3)CC2)cc1	7	13	0	-2	19
CCOc1ccccc1/C=C(/NC(=O)c1ccccc1)C(=O)N(CC)CC	-5	6	0	-1	11
O=C(O)c1ccc(N2C(=O)Nc3ccccc3N2O)cc1	-6	-1	0	-21	-22
O=[N+]([O-])c1cc(CN2CCCC2)ccc1Sc1ccc(Cl)cc1	62*	95*	0	-6	-13
Cc1ccc(CN2CCN(CC(=O)N=Nc3c(O)[nH]c4ccccc34)CC2)cc1	58*	100*	0	6	9
C/C(CC(=O)Nc1ccc(Cl)c(C(F)(F)F)c1)=N\NC(=O)c1ccccc1O	-7	-10	0	14	23
COC(=O)C(NNc1ccccc1C)(NC(=O)c1ccc(F)cc1)C(F)(F)F (stereo not given)	-35	1	0	36	80*
O=C(c1cc(F)ccc1F)C1CCCN(Cc2cccn2-c2ccccn2)C1 (stereo not given)	1	.	.	-2	-5
CN1CCN(Cc2ccc(-c3ccc(Cl)cc3)o2)CC1	0	94*	0	0	26
CCOC(=O)C1CCN(Cc2ccc(O)c(OC)c2)CC1	-29	84*	0	2	4
COc1ccc2cc(CN(Cc3ccco3)Cc3nnnn3C3CCCCC3)c(=O)[nH]c2c1	2	96*	0	7	-6
COc1cc(C(=O)Nc2nc3ccccc3[nH]2)ccc1OC(F)F	8	.	.	23	48
COC(=O)Nc1ccc(S(=O)(=O)N2CCC(C(=O)N3CCCC(C)C3)CC2)cc1 (stereo not given)	-8	-3	0	39	69*
COc1ccccc1NC(=O)Nc1cc(F)ccc1F	9	26	0	11	14
CC(C)(C)OC(=O)CNC(=O)c1nc[nH]c1C(=O)N1CCc2ccccc2C1	-6	.	.	2	-8
COc1ccccc1N1CCN(/N=C/C=C\c2ccco2)CC1	19	-2	0	55	80*
SMILES	T cruzi repl	L major viab	Hsp70 activator	HSF1 inhib	HSF-1 act
CCCN1C(=O)c2cc(C(=O)Nc3ccc(OC)cc3OC)ccc2C1Nc1ccc(OC)cc1OC (stereo not given)	-12	11	0	1	1
Cc1c(Cl)cccc1NC(=S)N1CCCN(Cc2ccccc2F)C1	21	82*	0	3	-1
CCOC(=O)C1CCCN(C/C=C/c2ccccc2[N+](=O)[O-])C1 (stereo not given)	27	85*	0	1	5
CN(C)c1nc2ccc(OCCN3CCCCC3)cc2s1	24	60*	0	-10	-26
Cc1cc(O)c(/C=N/Nc2cccc(Cl)c2)c(=O)o1	20	94*	0	1	-2
Cc1ccccc1/C=N/NC(=O)c1sccc1C	4	-6	0	37	55*
O=C(c1cccc(Cl)c1)N1CCC(N2CCC(C(=O)N3CCOCC3)CC2)CC1	-4	42	0	3	1
COc1ccc(N2CCN(C(c3nnnn3CCc3ccccc3)C(C)C)CC2)cc1 (stereo not given)	32	89*	0	1	4
c1ccc(-c2cn3nc(-c4ccccc4)sc3n2)cc1	-11	.	.	-56*	-61
C/C(=N/O)c1c(O)c(C)c(-c2ccccc2)n(-c2ccccc2)c1=O	-10	13	0	1	-6
CSc1ncc(C(=O)Nc2ccc(Br)cn2)c(C)n1	7	.	.	1	6
COc1ccc(NC(=O)NC23CC4(C)CC(C)(CC(C)(C4)C2)C3)cc1	15	95*	0	-14	-2
O=C(COC(=O)c1cc(S(=O)(=O)N2CCCCC2)ccc1N1CCOCC1)c1ccccc1	15	.	.	-3	-11
C/C(=N\NC(=O)c1ccc(Cn2cc([N+](=O)[O-])cn2)o1)c1cccc(NC(=O)C(C)C)c1	-6	-5	0	1	0
Cc1[nH]n2c(=O)cc(C(C)C)nc2c1-c1ccccc1	-7	25	0	-6	6
Cc1cc(C)cc(NC(=O)C(Sc2ncnc3ccccc23)c2ccccc2)c1 (stereo not given)	40	57*	0	11	6
COc1cccc(C(=O)O/N=C(\N)c2ccccn2)c1	-6	.	.	-87*	-89
CCOc1ccc(N2C(=O)/C(=C\c3ccccc3OC)S(=O)(=O)C2c2cccc([N+](=O)[O-])c2)cc1 (stereo not given)	2	50*	0	9	10
CC(=O)c1cccc(NC(=O)c2ccc(C)o2)c1	-2	4	0	0	-4
CCOCC(=O)Nc1ccc([N+](=O)[O-])cc1C	-10	1	0	0	-10
O=C(NCCN1CCOCC1)c1csc2c1CCCCC2	-10	-1	-1	4	2
O=C(CN1CCN(S(=O)(=O)c2ccc(Br)cc2)CC1)N/N=C/c1ccc(Br)s1	63*	22	0	-5	7
O=C1C(Nc2ccccc2)=C(NS(=O)(=O)c2ccccc2)C(=O)c2ccccc21	-4	0	0	33	60*
COc1ccc(N=C2SC(CC(=O)Nc3ccccc3)C(=O)N2Cc2ccccn2)cc1 (stereo not given)	2	38	0	8	10
Clc1ccc(C(c2ccccc2)N2CCN(c3ccccn3)CC2)cc1 (stereo not given)	24	.	.	6	11
O=[N+]([O-])c1cccc2c(N3CCCC3)ccnc12	51	88*	0	7	15
COc1ccc(S(=O)(=O)N/N=C(/C)c2cccc(NC(=O)c3ccccc3Cl)c2)cc1	7	97*	0	-1	0
CCCCN(C(=O)C(C)Oc1ccc(Cl)cc1)c1c(N)n(CCCC)c(=O)[nH]c1=O (stereo not given)	-13	.	.	8	18
